# Ends that are not written are not given here.
# T1: Elastase 2A (CEL2A) (Homo sapiens, UniProt P08217)
# T1 sequence (P08217 29-269): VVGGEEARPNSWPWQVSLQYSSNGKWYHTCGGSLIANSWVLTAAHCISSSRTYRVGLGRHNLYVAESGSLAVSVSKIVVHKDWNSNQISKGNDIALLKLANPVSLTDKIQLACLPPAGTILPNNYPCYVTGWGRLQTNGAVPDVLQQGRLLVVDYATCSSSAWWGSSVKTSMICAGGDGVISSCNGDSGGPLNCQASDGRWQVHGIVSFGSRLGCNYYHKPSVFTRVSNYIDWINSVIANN
# T2: carboxypeptidase A1 (CBPA1) (Homo sapiens, UniProt P15085)
# T2 sequence (P15085 111-419): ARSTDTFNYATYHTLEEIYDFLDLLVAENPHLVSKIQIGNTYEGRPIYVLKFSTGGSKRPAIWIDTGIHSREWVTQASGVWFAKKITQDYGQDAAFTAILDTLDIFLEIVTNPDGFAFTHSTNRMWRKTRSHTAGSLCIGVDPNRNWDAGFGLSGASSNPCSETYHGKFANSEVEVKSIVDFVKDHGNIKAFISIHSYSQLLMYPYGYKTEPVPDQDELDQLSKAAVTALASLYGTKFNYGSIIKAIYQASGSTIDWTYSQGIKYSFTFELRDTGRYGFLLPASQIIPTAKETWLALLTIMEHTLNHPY
# T3: Elastase 3B (CEL3B) (Homo sapiens, UniProt P08861)
# T3 sequence (P08861 29-270): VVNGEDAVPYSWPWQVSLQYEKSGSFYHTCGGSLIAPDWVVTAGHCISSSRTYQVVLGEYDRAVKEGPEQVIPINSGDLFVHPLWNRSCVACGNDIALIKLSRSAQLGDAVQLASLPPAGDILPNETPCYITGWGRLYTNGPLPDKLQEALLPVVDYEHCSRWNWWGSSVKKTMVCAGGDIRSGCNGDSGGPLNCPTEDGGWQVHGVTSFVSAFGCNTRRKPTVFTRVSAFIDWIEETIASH
# Experiments:
# Elastase 2A (CEL2A) = molecular target: T1, Elastase 2A (CEL2A); assay: 33-mer, 19-mer and 13-mer hydrolysis by purified human fecal elastase 2A; assay type: in vitro ADME; conditions: for extent of degradation by CEL2A: PBS pH 7.3, 37 °C, 60 min, RP-HPLC UV 215 nm
# Summary of the method: (§1)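 Purified human fecal enzyme (3.4 µL of 0.8 mg/mL) was incubated with 33-, 19- or 13-mer gliadin peptide (4.7 µL of 60 µM) in PBS pH 7.3 (40 µL total) at 37 °C for 60 min (also 24 h). Reactions were stopped by boiling for 10 min, then filtered. Read-out: C18 RP-HPLC, 0.1% TFA water-to-acetonitrile gradient over 20 min, UV 215 nm. Controls: enzyme boiled 15 min; peptide alone.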
# CEL2A, CBPA1, and CEL3B = assay: 33-mer hydrolysis with CEL2A, CBPA1 and CEL3B added together; assay type: in vitro ADME, human; conditions: CBPA1 and CEL3B added simultaneously or sequentially, 60 min (not shown)
# [1] = molecular target: T2, carboxypeptidase A1 (CBPA1); assay type: in vitro ADME; conditions: for extent of degradation by CBPA1: purified CBPA1, PBS pH 7.3, 37 °C, 60 min, RP-HPLC UV 215 nm
# Summary of the method: as §1
# Elastase 3B (CEL3B) = molecular target: T3, Elastase 3B (CEL3B); assay: 33-mer, 19-mer and 13-mer hydrolysis by purified human fecal elastase 3B; assay type: in vitro ADME
# Summary of the method: as §1
# [2] = Peptide hydrolysis by fecal protein extracts of celiac disease; assay type: in vitro ADME, human; conditions: for extent of degradation by CD fecal samples, 24 h: fecal extracts of CD patients, 24-h incubation (not shown)
# Summary of the method: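 Stools from treated celiac patients (Marsh III at diagnosis, gluten-free diet, no antibiotics for a month) were stored at −80 °C. They were homogenized in 10 mM Tris-HCl pH 7.5, and the 35–65% ammonium sulfate fraction was desalted. Extract (3.4 µL of 0.8 mg/mL) plus peptide (4.7 µL of 60 µM) in PBS pH 7.3 ran 60 min or 24 h at 37 °C. Read-out: C18 RP-HPLC, UV 215 nm.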
# gluten and gliadin = assay: Glutenase and gliadinase activity of commercial proteases; assay type: biochemical; conditions: bioassay on MCG-1 gluten agar plates and gliadin zymography
# [3] = 37 °C, 24-h incubation (not shown)
Molecule,extent of degradation by CEL2A (Elastase 2A (CEL2A)),extent of degradation by CBPA1 [1],"extent of degradation by CD fecal samples, 24 h [2]",hydrolytic activity against gluten and gliadin (gluten and gliadin),also measured
LQLQPFPQPQLPYPQPQLPYPQPQLPYPQPQPF [33-mer],not completely degraded,not completely degraded,incomplete,–,"extent of degradation by CEL2A after 24 h (Elastase 2A (CEL2A); [3]): not completely degraded; change of degradation when all 3 enzymes are added (CEL2A, CBPA1, and CEL3B): did not increase; extent of degradation by CBPA1 after 24 h ([1]; purified CBPA1, 37 °C, 24-h incubation (not shown)): not completely degraded; extent of degradation by CEL3B after 24 h (Elastase 3B (CEL3B); [3]): not completely degraded; extent of degradation by CEL3B (Elastase 3B (CEL3B); PBS pH 7.3, 37 °C, 60 min, RP-HPLC UV 215 nm): not completely degraded; degradation in CD patients relative to NCD samples (higher by) ([2]; fecal extracts of CD patients versus NCD volunteers, 37 °C, 60 min, HPLC): 37%"
LGQQQPFPPQQPYPQPQPF [19-mer],fully degraded,fully degraded,completely degraded,–,–
LGQQQPFPPQQPY [13-mer],fully degraded,fully degraded,completely degraded,–,–
porcine elastase: commercial protease (3.4.21.36) from Sigma,–,–,–,showed hydrolytic activity,–
"recombinant rat carboxypeptidase A1: commercial protease (3.4.17.1) from MyBioSource (protein, UniProt P00731 111-419, looked up) Carboxypeptidase A1: ALSTDSFNYATYHTLDEIYEFMDLLVAEHPQLVSKIQIGNTFEGRPIHVLKFSTGGTNRPAIWIDTGIHSREWVTQASGVWFAKKITKDYGQDPTFTAVLDNMDIFLEIVTNPDGFAYTHKTNRMWRKTRSHTQGSLCVGVDPNRNWDAGFGMAGASSNPCSETYRGKFPNSEVEVKSIVDFVTSHGNIKAFISIHSYSQLLLYPYGYTSEPAPDQAELDQLAKSAVTALTSLHGTKFKYGSIIDTIYQASGSTIDWTYSQGIKYSFTFELRDTGLRGFLLPASQIIPTAEETWLALLTIMDHTVKHPY",–,–,–,showed hydrolytic activity,–
"recombinant bovine chymotrypsin-like elastase family member 2A: commercial protease (3.4.21.71) from MyBioSource (protein, UniProt Q29461 29-269, looked up) Chymotrypsin-like elastase …: VVGGEDARPNSWPWQVSLQYSSSGQWRHTCGGSLIEQNWVLTAAHCISSSRTYRVVVGRQSLSTVESGSLTIAVSKSVIHEKWNSNQLAQGNDIALLKLASSVPLTDKIQLGCLPAAGTILPNNYVCYVTGWGRLQSNGALPDILQQGKLLVVDYATCSNPSWWGSTVKTNMICAGGDGVTSSCNGDSGGPLNCQAANRQWQVHGIVSFGSSLGCNYYRKPSVFTRVSNYNDWISSVIENN",–,–,–,showed hydrolytic activity,–
"recombinant mouse chymotrypsin-like elastase family member 3B: commercial protease (3.4.21.70) from MyBioSource (protein, UniProt Q9CQ52 28-269, looked up) Chymotrypsin-like elastase …: VVNGEEAVPHSWPWQVSLQYEKDGSFHHTCGGSLITPDWVLTAGHCISTSRTYQVVLGEHERGVEEGQEQVIPINAGDLFVHPKWNSMCVSCGNDIALVKLSRSAQLGDAVQLACLPPAGEILPNGAPCYISGWGRLSTNGPLPDKLQQALLPVVDYEHCSRWNWWGLSVKTTMVCAGGDIQSGCNGDSGGPLNCPADNGTWQVHGVTSFVSSLGCNTLRKPTVFTRVSAFIDWIEETIANN",–,–,–,showed hydrolytic activity,–
